In brackets after ≈: the same amount, converted by molar mass.
Experiments:
Type in all cases: functional
Candida albicans [1] = assay: Antimicrobial activity against Candida albicans SC5314 after 24 hrs by serial dilution method; conditions: SC5314, 24 h
Outline: (§1)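 Broth serial dilution MIC in 96-well plates following NCCLS/CLSI methods. Compounds were dissolved in DMSO and serially diluted in growth medium, with incubation at 35 °C. […] C. parapsilosis 22019 served as the quality-control strain in each assay.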

Candida albicans [2] = assay: Antimicrobial activity against Candida albicans Y0109 after 24 hrs by serial dilution method; conditions: Y0109, 24 h; outline: as §1
Candida parapsilosis = assay: Antimicrobial activity against Candida parapsilosis 22019 after 24 hrs by serial dilution method; conditions: Lodderomyces parapsilosis, 22019, 24 h; outline: as §1
Cryptococcus neoformans = assay: Antimicrobial activity against Cryptococcus neoformans 32609 after 72 hrs by serial dilution method; conditions: Cryptococcus neoformans, 32609, 72 h; outline: as §1
Nakaseomyces glabratus = assay: Antimicrobial activity against Candida glabrata 537 after 24 hrs by serial dilution method; conditions: Nakaseomyces glabratus, 537, 24 h; outline: as §1
Aspergillus fumigatus = assay: Antimicrobial activity against Aspergillus fumigatus 7544 after 48 hrs by serial dilution method; conditions: Aspergillus fumigatus, 7544, 48 h; outline: as §1

Compound: C[C@@H](N1CCn2ncnc2C1)[C@](O)(Cn1cncn1)c1ccc(F)cc1F
- MIC (Candida albicans [1]): 0.25 µg/mL (≈ 0.666 µM)
- MIC (Candida albicans [2]): 0.25 µg/mL (≈ 0.666 µM)
- MIC (Candida parapsilosis): 0.25 µg/mL (≈ 0.666 µM)
- MIC (Cryptococcus neoformans): 0.5 µg/mL (≈ 1.33 µM)
- MIC (Nakaseomyces glabratus): 0.5 µg/mL (≈ 1.33 µM)
- MIC (Aspergillus fumigatus): 16 µg/mL (≈ 42.6 µM)

Compound: C[C@@H](N1CCn2nc(C(F)(F)F)nc2C1)[C@](O)(Cn1cncn1)c1ccc(F)cc1F
- MIC (Candida albicans [1]): 0.25 µg/mL (≈ 0.564 µM)
- MIC (Candida albicans [2]): 0.5 µg/mL (≈ 1.13 µM)
- MIC (Candida parapsilosis): 0.5 µg/mL (≈ 1.13 µM)
- MIC (Cryptococcus neoformans): 0.5 µg/mL (≈ 1.13 µM)
- MIC (Nakaseomyces glabratus): 1 µg/mL (≈ 2.26 µM)
- MIC (Aspergillus fumigatus): 32 µg/mL (≈ 72.2 µM)

Compound: C[C@@H](N1CCn2nc(-c3ccc(C#N)cc3)nc2C1)[C@](O)(Cn1cncn1)c1ccc(F)cc1F
- MIC (Candida albicans [1]): 0.125 µg/mL (≈ 0.262 µM)
- MIC (Candida albicans [2]): 0.125 µg/mL (≈ 0.262 µM)
- MIC (Candida parapsilosis): 0.5 µg/mL (≈ 1.05 µM)
- MIC (Cryptococcus neoformans): 0.125 µg/mL (≈ 0.262 µM)
- MIC (Nakaseomyces glabratus): 0.125 µg/mL (≈ 0.262 µM)
- MIC (Aspergillus fumigatus): 64 µg/mL (≈ 134 µM)

Compound: Cc1cccc(-c2nc3n(n2)CCN([C@H](C)[C@](O)(Cn2cncn2)c2ccc(F)cc2F)C3)c1
- MIC (Candida albicans [1]): 0.0625 µg/mL (≈ 0.134 µM)
- MIC (Candida albicans [2]): 0.125 µg/mL (≈ 0.269 µM)
- MIC (Candida parapsilosis): 0.25 µg/mL (≈ 0.537 µM)
- MIC (Cryptococcus neoformans): 0.125 µg/mL (≈ 0.269 µM)
- MIC (Nakaseomyces glabratus): 0.125 µg/mL (≈ 0.269 µM)
- MIC (Aspergillus fumigatus): 32 µg/mL (≈ 68.7 µM)

Compound: C[C@@H](N1CCn2nc(-c3ccc(Br)cc3)nc2C1)[C@](O)(Cn1cncn1)c1ccc(F)cc1F
- MIC (Candida albicans [1]): 0.25 µg/mL (≈ 0.471 µM)
- MIC (Candida albicans [2]): 0.125 µg/mL (≈ 0.236 µM)
- MIC (Candida parapsilosis): 0.5 µg/mL (≈ 0.943 µM)
- MIC (Cryptococcus neoformans): 0.25 µg/mL (≈ 0.471 µM)
- MIC (Nakaseomyces glabratus): 0.5 µg/mL (≈ 0.943 µM)
- MIC (Aspergillus fumigatus): 16 µg/mL (≈ 30.2 µM)

Compound: C[C@@H](N1CCn2nc(-c3ccc(F)cc3)nc2C1)[C@](O)(Cn1cncn1)c1ccc(F)cc1F
- MIC (Candida albicans [1]): 0.25 µg/mL (≈ 0.533 µM)
- MIC (Candida albicans [2]): 0.125 µg/mL (≈ 0.266 µM)
- MIC (Candida parapsilosis): 0.125 µg/mL (≈ 0.266 µM)
- MIC (Cryptococcus neoformans): 0.125 µg/mL (≈ 0.266 µM)
- MIC (Nakaseomyces glabratus): 0.125 µg/mL (≈ 0.266 µM)
- MIC (Aspergillus fumigatus): 32 µg/mL (≈ 68.2 µM)

Compound: C[C@@H](N1CCn2nc(-c3ccc(Cl)cc3)nc2C1)[C@](O)(Cn1cncn1)c1ccc(F)cc1F
- MIC (Candida albicans [1]): 0.25 µg/mL (≈ 0.514 µM)
- MIC (Candida albicans [2]): 0.125 µg/mL (≈ 0.257 µM)
- MIC (Candida parapsilosis): 0.5 µg/mL (≈ 1.03 µM)
- MIC (Cryptococcus neoformans): 0.125 µg/mL (≈ 0.257 µM)
- MIC (Nakaseomyces glabratus): 0.5 µg/mL (≈ 1.03 µM)
- MIC (Aspergillus fumigatus): 16 µg/mL (≈ 32.9 µM)

Compound: C[C@@H](N1CCn2nc(-c3cccc(Cl)c3)nc2C1)[C@](O)(Cn1cncn1)c1ccc(F)cc1F
- MIC (Candida albicans [1]): 0.25 µg/mL (≈ 0.514 µM)
- MIC (Candida albicans [2]): 0.125 µg/mL (≈ 0.257 µM)
- MIC (Candida parapsilosis): 1 µg/mL (≈ 2.06 µM)
- MIC (Cryptococcus neoformans): 2 µg/mL (≈ 4.12 µM)
- MIC (Nakaseomyces glabratus): 1 µg/mL (≈ 2.06 µM)
- MIC (Aspergillus fumigatus): 64 µg/mL (≈ 132 µM)

Compound: C[C@@H](N1CCn2nc(-c3cccc(Br)c3)nc2C1)[C@](O)(Cn1cncn1)c1ccc(F)cc1F
- MIC (Candida albicans [1]): 0.25 µg/mL (≈ 0.471 µM)
- MIC (Candida albicans [2]): 0.125 µg/mL (≈ 0.236 µM)
- MIC (Candida parapsilosis): 0.5 µg/mL (≈ 0.943 µM)
- MIC (Cryptococcus neoformans): 1 µg/mL (≈ 1.89 µM)
- MIC (Nakaseomyces glabratus): 1 µg/mL (≈ 1.89 µM)
- MIC (Aspergillus fumigatus): 16 µg/mL (≈ 30.2 µM)

Compound: C[C@@H](N1CCn2nc(-c3cccc(C(F)(F)F)c3)nc2C1)[C@](O)(Cn1cncn1)c1ccc(F)cc1F
- MIC (Candida albicans [1]): 0.5 µg/mL (≈ 0.963 µM)
- MIC (Candida albicans [2]): 2 µg/mL (≈ 3.85 µM)
- MIC (Candida parapsilosis): 0.5 µg/mL (≈ 0.963 µM)
- MIC (Cryptococcus neoformans): 2 µg/mL (≈ 3.85 µM)
- MIC (Nakaseomyces glabratus): 0.25 µg/mL (≈ 0.481 µM)
- MIC (Aspergillus fumigatus): 16 µg/mL (≈ 30.8 µM)

Compound: C[C@@H](N1CCn2nc(-c3ccc(C(F)(F)F)cc3)nc2C1)[C@](O)(Cn1cncn1)c1ccc(F)cc1F
- MIC (Candida albicans [1]): 0.25 µg/mL (≈ 0.481 µM)
- MIC (Candida albicans [2]): 0.5 µg/mL (≈ 0.963 µM)
- MIC (Candida parapsilosis): 0.5 µg/mL (≈ 0.963 µM)
- MIC (Cryptococcus neoformans): 1 µg/mL (≈ 1.93 µM)
- MIC (Nakaseomyces glabratus): 0.125 µg/mL (≈ 0.241 µM)
- MIC (Aspergillus fumigatus): 16 µg/mL (≈ 30.8 µM)

Compound: C[C@@H](N1CCn2nc(-c3ccc(F)cc3F)nc2C1)[C@](O)(Cn1cncn1)c1ccc(F)cc1F
- MIC (Candida albicans [1]): 0.125 µg/mL (≈ 0.256 µM)
- MIC (Candida albicans [2]): 0.125 µg/mL (≈ 0.256 µM)
- MIC (Candida parapsilosis): 0.25 µg/mL (≈ 0.513 µM)
- MIC (Cryptococcus neoformans): 0.5 µg/mL (≈ 1.03 µM)
- MIC (Nakaseomyces glabratus): 0.5 µg/mL (≈ 1.03 µM)
- MIC (Aspergillus fumigatus): > 64 µg/mL

Compound: CC(C)c1cccc(-c2nc3n(n2)CCN([C@H](C)[C@](O)(Cn2cncn2)c2ccc(F)cc2F)C3)c1
- MIC (Candida albicans [1]): 0.25 µg/mL (≈ 0.507 µM)
- MIC (Candida albicans [2]): 4 µg/mL (≈ 8.1 µM)
- MIC (Candida parapsilosis): 4 µg/mL (≈ 8.1 µM)
- MIC (Cryptococcus neoformans): 8 µg/mL (≈ 16.2 µM)
- MIC (Nakaseomyces glabratus): 4 µg/mL (≈ 8.1 µM)
- MIC (Aspergillus fumigatus): 16 µg/mL (≈ 32.4 µM)

Compound: Cc1ccc(-c2nc3n(n2)CCN([C@H](C)[C@](O)(Cn2cncn2)c2ccc(F)cc2F)C3)cc1
- MIC (Candida albicans [1]): 0.0625 µg/mL (≈ 0.134 µM)
- MIC (Candida albicans [2]): 0.125 µg/mL (≈ 0.269 µM)
- MIC (Candida parapsilosis): 0.125 µg/mL (≈ 0.269 µM)
- MIC (Cryptococcus neoformans): 0.125 µg/mL (≈ 0.269 µM)
- MIC (Nakaseomyces glabratus): 0.125 µg/mL (≈ 0.269 µM)
- MIC (Aspergillus fumigatus): 32 µg/mL (≈ 68.7 µM)

Compound: COc1ccc(-c2nc3n(n2)CCN([C@H](C)[C@](O)(Cn2cncn2)c2ccc(F)cc2F)C3)cc1
- MIC (Candida albicans [1]): 0.0625 µg/mL (≈ 0.13 µM)
- MIC (Candida albicans [2]): 0.125 µg/mL (≈ 0.26 µM)
- MIC (Candida parapsilosis): 0.25 µg/mL (≈ 0.519 µM)
- MIC (Cryptococcus neoformans): 0.125 µg/mL (≈ 0.26 µM)
- MIC (Nakaseomyces glabratus): 0.125 µg/mL (≈ 0.26 µM)
- MIC (Aspergillus fumigatus): 32 µg/mL (≈ 66.5 µM)

Compound: C[C@@H](N1CCn2nc(-c3cccc(F)c3)nc2C1)[C@](O)(Cn1cncn1)c1ccc(F)cc1F
- MIC (Candida albicans [1]): 0.125 µg/mL (≈ 0.266 µM)
- MIC (Candida albicans [2]): 0.125 µg/mL (≈ 0.266 µM)
- MIC (Candida parapsilosis): 0.5 µg/mL (≈ 1.07 µM)
- MIC (Cryptococcus neoformans): 0.5 µg/mL (≈ 1.07 µM)
- MIC (Nakaseomyces glabratus): 0.25 µg/mL (≈ 0.533 µM)
- MIC (Aspergillus fumigatus): 16 µg/mL (≈ 34.1 µM)

Compound: C[C@@H](N1CCn2nc(-c3cccc(C#N)c3)nc2C1)[C@](O)(Cn1cncn1)c1ccc(F)cc1F
- MIC (Candida albicans [1]): 0.125 µg/mL (≈ 0.262 µM)
- MIC (Candida albicans [2]): 0.125 µg/mL (≈ 0.262 µM)
- MIC (Candida parapsilosis): 0.125 µg/mL (≈ 0.262 µM)
- MIC (Cryptococcus neoformans): 0.5 µg/mL (≈ 1.05 µM)
- MIC (Nakaseomyces glabratus): 0.5 µg/mL (≈ 1.05 µM)
- MIC (Aspergillus fumigatus): 16 µg/mL (≈ 33.6 µM)

Compound: COc1cccc(-c2nc3n(n2)CCN([C@H](C)[C@](O)(Cn2cncn2)c2ccc(F)cc2F)C3)c1
- MIC (Candida albicans [1]): 0.0625 µg/mL (≈ 0.13 µM)
- MIC (Candida albicans [2]): 0.125 µg/mL (≈ 0.26 µM)
- MIC (Candida parapsilosis): 0.25 µg/mL (≈ 0.519 µM)
- MIC (Cryptococcus neoformans): 0.25 µg/mL (≈ 0.519 µM)
- MIC (Nakaseomyces glabratus): 0.125 µg/mL (≈ 0.26 µM)
- MIC (Aspergillus fumigatus): 32 µg/mL (≈ 66.5 µM)

Compound: CC(C)c1ccc(-c2nc3n(n2)CCN([C@H](C)[C@](O)(Cn2cncn2)c2ccc(F)cc2F)C3)cc1
- MIC (Candida albicans [1]): 0.5 µg/mL (≈ 1.01 µM)
- MIC (Candida albicans [2]): 0.5 µg/mL (≈ 1.01 µM)
- MIC (Candida parapsilosis): 1 µg/mL (≈ 2.03 µM)
- MIC (Cryptococcus neoformans): 2 µg/mL (≈ 4.05 µM)
- MIC (Nakaseomyces glabratus): 1 µg/mL (≈ 2.03 µM)
- MIC (Aspergillus fumigatus): 16 µg/mL (≈ 32.4 µM)

Compound: C[C@@H](N1CCn2nc(-c3cccs3)nc2C1)[C@](O)(Cn1cncn1)c1ccc(F)cc1F
- MIC (Candida albicans [1]): 0.125 µg/mL (≈ 0.273 µM)
- MIC (Candida albicans [2]): 0.125 µg/mL (≈ 0.273 µM)
- MIC (Candida parapsilosis): 0.125 µg/mL (≈ 0.273 µM)
- MIC (Cryptococcus neoformans): 0.125 µg/mL (≈ 0.273 µM)
- MIC (Nakaseomyces glabratus): 0.25 µg/mL (≈ 0.546 µM)
- MIC (Aspergillus fumigatus): 8 µg/mL (≈ 17.5 µM)

From ChEMBL document CHEMBL3259614, “Design, synthesis, and structure-activity relationship studies of novel fused heterocycles-linked triazoles with good activity and water solubility” (J Med Chem, 2014)
